Published values gathered from unrelated publications.
Compare with care: the assays were run in different laboratories.
HTR2A: 5-hydroxytryptamine receptor 2A (HTR2A, Homo sapiens, UniProt P28223)
Oprm1: Mu-type opioid receptor (Oprm1, Mus musculus, UniProt P42866)
SIGMAR1: Sigma non-opioid intracellular receptor 1 (SIGMAR1, Homo sapiens, UniProt Q99720)

NCCc1c[nH]c2cc(F)ccc12
Ki (HTR2A; ligand displacement, radioligand): 606 nM

N#Cc1ccccc1-c1cc(-c2ccccn2)cn(-c2ccccc2)c1=O
IC50 (Glutamate receptor ionotropic, kainate 2 (Grik2, Rattus norvegicus, UniProt P42260); ion current, patch clamp): 58000 nM

O=C(N[C@@H]1C=C[C@@]2(O)[C@H]3Cc4ccc(O)c5c4[C@@]2(CCN3CC2CC2)[C@H]1O5)c1c[nH]c2cccnc12
Ki (Oprm1; ligand displacement, radioligand): 0.41 nM

NCCc1c[nH]c2ccc(Cl)cc12
Ki (HTR2A; ligand displacement, radioligand): 889 nM

O=C(N[C@H]1C=C[C@@]2(O)[C@H]3Cc4ccc(O)c5c4[C@@]2(CCN3CC2CC2)[C@H]1O5)c1n[nH]c2ccccc12
Ki (Oprm1; ligand displacement, radioligand): 0.33 nM

COC(=O)/C=C/C(=O)N[C@@H]1CC[C@@]2(O)[C@H]3Cc4ccc(O)c5c4[C@@]2(CCN3CC2CC2)[C@H]1O5
IC50 (Kappa-type opioid receptor (OPRK1, Homo sapiens, UniProt P41145, E297K); ligand displacement, radioligand; cell membranes): 4.29 nM

CN[C@@H](C)[C@@H](O)c1ccccc1
Ki (SIGMAR1; ligand displacement, radioligand): > 10000 nM

O=[N+]([O-])c1cn2c(n1)OC[C@@H](OCc1ccc(OC(F)(F)F)cc1)C2
Kd (ddn (Mycobacterium tuberculosis, UniProt P9WP15); binding, fluorescence): 13900 nM

O=C(N[C@@H]1C=C[C@@]2(O)[C@H]3Cc4ccc(O)c5c4[C@@]2(CCN3CC2CC2)[C@H]1O5)c1c[nH]c2cnccc12
Ki (Oprm1; ligand displacement, radioligand): 0.56 nM

CN1CC[C@@]23CCCC[C@@H]2[C@@H]1Cc1ccc(O)cc13
Ki (SIGMAR1; ligand displacement, radioligand): 2670 nM
